Assay results: ChEMBL document CHEMBL3351385, “Synthesis and preliminary mechanistic evaluation of 5-(p-tolyl)-1-(quinolin-2-yl)pyrazole-3-carboxylic acid amides with potent antiproliferative activity on human cancer cell lines” (Eur J Med Chem, 2014)
Active and inactive are the calls of the source. The calls are words filed in the database; no cut-off is given here.

Experiments:
Huh-7 [1] = assay: Induction of cell death in human HuH7 cells assessed as induction of intracytoplasmic vacuoles at cytotoxic IC50 level after 72 hrs by inverted light microscopy; assay type: functional, cell-based
Procedure, shortened: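 They were viewed under an inverted light microscope at 20× for death morphology, including intracytoplasmic vacuoles.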

[2] = biological target: Serine/threonine-protein kinase ULK2 (Homo sapiens) (UniProt Q8IYT8); assay: Inhibition of ULK2 (unknown origin) assessed as remaining enzyme activity at 10 uM by radioactive [33P]-ATP filter binding assay
[3] = biological target: Serine/threonine-protein kinase TBK1 (Homo sapiens) (UniProt Q9UHD2); assay: Inhibition of TBK1 (unknown origin) assessed as remaining enzyme activity at 10 uM by radioactive [33P]-ATP filter binding assay
Chain of Serine/threonine-protein kinase TBK1 (Homo sapiens) (Q9UHD2 whole entry): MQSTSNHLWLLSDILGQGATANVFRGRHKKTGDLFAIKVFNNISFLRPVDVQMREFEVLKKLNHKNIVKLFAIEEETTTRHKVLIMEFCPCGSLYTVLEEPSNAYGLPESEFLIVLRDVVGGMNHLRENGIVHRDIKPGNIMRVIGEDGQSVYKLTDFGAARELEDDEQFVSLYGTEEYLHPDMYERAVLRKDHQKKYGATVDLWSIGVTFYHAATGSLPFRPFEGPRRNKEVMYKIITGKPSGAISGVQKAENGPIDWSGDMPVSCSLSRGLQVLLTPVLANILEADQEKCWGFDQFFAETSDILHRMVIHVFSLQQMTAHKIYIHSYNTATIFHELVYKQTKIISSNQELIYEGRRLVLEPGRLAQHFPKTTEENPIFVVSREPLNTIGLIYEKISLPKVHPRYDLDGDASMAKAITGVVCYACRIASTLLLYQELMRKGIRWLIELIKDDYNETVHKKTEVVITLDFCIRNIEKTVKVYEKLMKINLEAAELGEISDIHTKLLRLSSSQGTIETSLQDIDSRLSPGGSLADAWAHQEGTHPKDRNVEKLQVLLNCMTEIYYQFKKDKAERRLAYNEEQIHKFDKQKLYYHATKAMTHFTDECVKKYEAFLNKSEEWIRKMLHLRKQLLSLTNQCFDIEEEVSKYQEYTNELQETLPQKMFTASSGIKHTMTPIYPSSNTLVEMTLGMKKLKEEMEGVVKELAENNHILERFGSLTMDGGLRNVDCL

[4] = biological target: Tyrosine-protein kinase Lck (Homo sapiens) (UniProt P06239); assay: Inhibition of LCK (unknown origin) assessed as remaining enzyme activity at 10 uM by radioactive [33P]-ATP filter binding assay
[5] = biological target: Ephrin type-B receptor 2 (Homo sapiens) (UniProt P29323); assay: Inhibition of EPHB2 (unknown origin) assessed as remaining enzyme activity at 10 uM by radioactive [33P]-ATP filter binding assay
Procedure, shortened: (§1)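 A single 10 µM concentration was tested across a 140-kinase panel. Activity was measured by a radioactive 33P-ATP filter-binding assay run at the International Center for Kinase Profiling, University of Dundee.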

[6] = biological target: Discoidin domain-containing receptor 2 (Homo sapiens) (UniProt Q16832); assay: Inhibition of DDR2 (unknown origin) assessed as remaining enzyme activity at 10 uM by radioactive [33P]-ATP filter binding assay; procedure, shortened: as §1
[7] = biological target: Serine/threonine-protein kinase BRSK2 (Homo sapiens) (UniProt Q8IWQ3); assay: Inhibition of BRSK2 (unknown origin) assessed as remaining enzyme activity at 10 uM by radioactive [33P]-ATP filter binding assay; procedure, shortened: as §1
[8] = biological target: Dual specificity testis-specific protein kinase 1 (Homo sapiens) (UniProt Q15569); assay: Inhibition of TESK1 (unknown origin) assessed as remaining enzyme activity at 10 uM by radioactive [33P]-ATP filter binding assay
[9] = biological target: Ephrin type-A receptor 4 (Homo sapiens) (UniProt P54764); assay: Inhibition of EPHA4 (unknown origin) assessed as remaining enzyme activity at 10 uM by radioactive [33P]-ATP filter binding assay; procedure, shortened: as §1
[10] = biological target: Serine/threonine-protein kinase Chk1 (Homo sapiens) (UniProt O14757); assay: Inhibition of CHK1 (unknown origin) assessed as remaining enzyme activity at 10 uM by radioactive [33P]-ATP filter binding assay; procedure, shortened: as §1
Chain of Serine/threonine-protein kinase Chk1 (Homo sapiens) (O14757 whole entry): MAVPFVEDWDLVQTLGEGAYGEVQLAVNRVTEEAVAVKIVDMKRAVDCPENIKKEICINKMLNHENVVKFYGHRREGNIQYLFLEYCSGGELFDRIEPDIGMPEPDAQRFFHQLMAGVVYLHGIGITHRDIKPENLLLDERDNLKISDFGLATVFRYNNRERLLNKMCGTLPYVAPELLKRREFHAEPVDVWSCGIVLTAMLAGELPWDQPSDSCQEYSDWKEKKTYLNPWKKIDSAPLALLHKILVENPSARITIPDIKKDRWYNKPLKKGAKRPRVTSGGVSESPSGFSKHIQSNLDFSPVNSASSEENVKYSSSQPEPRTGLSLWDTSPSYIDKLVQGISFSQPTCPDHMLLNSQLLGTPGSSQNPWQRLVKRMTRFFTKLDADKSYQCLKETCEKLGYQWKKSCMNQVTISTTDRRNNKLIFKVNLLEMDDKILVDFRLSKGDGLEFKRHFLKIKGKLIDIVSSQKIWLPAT

[11] = biological target: Homeodomain-interacting protein kinase 2 (Homo sapiens) (UniProt Q9H2X6); assay: Inhibition of HIPK2 (unknown origin) assessed as remaining enzyme activity at 10 uM by radioactive [33P]-ATP filter binding assay
Chain of Homeodomain-interacting protein kinase 2 (Homo sapiens) (Q9H2X6 whole entry, looked up): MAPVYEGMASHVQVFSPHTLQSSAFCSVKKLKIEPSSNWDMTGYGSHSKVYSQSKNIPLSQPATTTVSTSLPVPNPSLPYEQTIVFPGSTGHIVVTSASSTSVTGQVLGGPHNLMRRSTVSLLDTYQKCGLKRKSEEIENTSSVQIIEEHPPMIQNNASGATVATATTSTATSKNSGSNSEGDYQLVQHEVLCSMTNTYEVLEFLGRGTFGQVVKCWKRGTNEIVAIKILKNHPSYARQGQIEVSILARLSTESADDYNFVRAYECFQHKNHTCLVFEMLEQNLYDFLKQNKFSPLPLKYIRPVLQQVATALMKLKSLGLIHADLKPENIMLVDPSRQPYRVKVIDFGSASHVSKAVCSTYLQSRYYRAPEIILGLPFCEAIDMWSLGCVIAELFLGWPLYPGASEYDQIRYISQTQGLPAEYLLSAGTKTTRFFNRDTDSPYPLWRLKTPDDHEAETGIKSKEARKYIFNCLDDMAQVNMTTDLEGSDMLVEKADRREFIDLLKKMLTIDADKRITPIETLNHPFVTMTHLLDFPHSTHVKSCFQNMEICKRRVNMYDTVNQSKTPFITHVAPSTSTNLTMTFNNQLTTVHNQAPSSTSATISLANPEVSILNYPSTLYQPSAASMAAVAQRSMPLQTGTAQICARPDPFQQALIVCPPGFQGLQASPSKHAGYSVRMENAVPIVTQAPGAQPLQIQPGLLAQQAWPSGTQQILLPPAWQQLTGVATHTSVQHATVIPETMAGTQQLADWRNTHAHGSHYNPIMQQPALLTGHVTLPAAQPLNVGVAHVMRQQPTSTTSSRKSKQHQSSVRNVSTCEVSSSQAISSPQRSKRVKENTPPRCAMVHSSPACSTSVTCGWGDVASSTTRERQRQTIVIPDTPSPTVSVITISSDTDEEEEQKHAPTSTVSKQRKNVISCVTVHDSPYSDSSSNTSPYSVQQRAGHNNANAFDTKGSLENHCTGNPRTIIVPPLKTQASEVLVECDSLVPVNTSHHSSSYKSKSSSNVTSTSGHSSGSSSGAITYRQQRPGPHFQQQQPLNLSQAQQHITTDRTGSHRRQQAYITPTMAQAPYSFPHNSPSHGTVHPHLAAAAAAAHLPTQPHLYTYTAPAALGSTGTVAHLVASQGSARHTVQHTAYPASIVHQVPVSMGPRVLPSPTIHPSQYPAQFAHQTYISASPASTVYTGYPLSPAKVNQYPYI

[12] = biological target: Mitogen-activated protein kinase kinase kinase 9 (Homo sapiens) (UniProt P80192); assay: Inhibition of MLK1 (unknown origin) assessed as remaining enzyme activity at 10 uM by radioactive [33P]-ATP filter binding assay
[13] = biological target: Mitogen-activated protein kinase kinase kinase kinase 2 (Homo sapiens) (UniProt Q12851); assay: Inhibition of GCK (unknown origin) assessed as remaining enzyme activity at 10 uM by radioactive [33P]-ATP filter binding assay
[14] = biological target: Serine/threonine-protein kinase PAK 4 (Homo sapiens) (UniProt O96013); assay: Inhibition of PAK4 (unknown origin) assessed as remaining enzyme activity at 10 uM by radioactive [33P]-ATP filter binding assay
[15] = biological target: Tyrosine-protein kinase BTK (Homo sapiens) (UniProt Q06187); assay: Inhibition of BTK (unknown origin) assessed as remaining enzyme activity at 10 uM by radioactive [33P]-ATP filter binding assay; procedure, shortened: as §1
[16] = biological target: Mitogen-activated protein kinase 12 (Homo sapiens) (UniProt P53778); assay: Inhibition of p38gamma (unknown origin) assessed as remaining enzyme activity at 10 uM by radioactive [33P]-ATP filter binding assay
Procedure, shortened: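 Single-concentration screen against a 140-kinase panel. Done by the International Center for Kinase Profiling, University of Dundee, with a radioactive 33P-ATP filter-binding read-out.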

[17] = biological target: Serine/threonine-protein kinase Chk2 (Homo sapiens) (UniProt O96017); assay: Inhibition of CHK2 (unknown origin) assessed as remaining enzyme activity at 10 uM by radioactive [33P]-ATP filter binding assay; procedure, shortened: as §1
[18] = biological target: Ribosomal protein S6 kinase alpha-5 (Homo sapiens) (UniProt O75582); assay: Inhibition of MSK1 (unknown origin) assessed as remaining enzyme activity at 10 uM by radioactive [33P]-ATP filter binding assay
Chain of Ribosomal protein S6 kinase alpha-5 (Homo sapiens) (O75582 whole entry, looked up): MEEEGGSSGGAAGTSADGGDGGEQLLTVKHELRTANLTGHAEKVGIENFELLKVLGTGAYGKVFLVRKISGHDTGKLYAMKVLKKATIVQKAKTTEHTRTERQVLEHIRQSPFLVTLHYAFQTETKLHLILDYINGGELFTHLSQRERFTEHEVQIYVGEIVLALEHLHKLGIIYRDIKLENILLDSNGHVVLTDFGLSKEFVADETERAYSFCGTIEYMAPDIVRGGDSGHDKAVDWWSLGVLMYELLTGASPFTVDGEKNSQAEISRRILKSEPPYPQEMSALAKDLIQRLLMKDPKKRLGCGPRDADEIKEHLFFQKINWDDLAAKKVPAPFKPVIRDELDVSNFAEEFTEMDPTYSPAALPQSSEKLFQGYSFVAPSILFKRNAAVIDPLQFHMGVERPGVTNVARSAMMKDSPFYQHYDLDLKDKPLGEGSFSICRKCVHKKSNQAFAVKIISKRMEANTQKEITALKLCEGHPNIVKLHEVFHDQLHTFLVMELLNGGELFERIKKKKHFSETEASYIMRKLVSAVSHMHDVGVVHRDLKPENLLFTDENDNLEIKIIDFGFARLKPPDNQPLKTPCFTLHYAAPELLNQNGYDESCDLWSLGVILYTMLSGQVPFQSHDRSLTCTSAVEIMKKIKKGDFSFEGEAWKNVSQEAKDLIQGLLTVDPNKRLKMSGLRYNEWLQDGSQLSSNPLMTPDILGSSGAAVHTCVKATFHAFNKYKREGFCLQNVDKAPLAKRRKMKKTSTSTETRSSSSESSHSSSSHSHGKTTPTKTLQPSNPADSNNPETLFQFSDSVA

[19] = biological target: Dual specificity protein kinase CLK2 (Homo sapiens) (UniProt P49760); assay: Inhibition of CLK2 (unknown origin) assessed as remaining enzyme activity at 10 uM by radioactive [33P]-ATP filter binding assay; procedure, shortened: as §1
Chain of Dual specificity protein kinase CLK2 (Homo sapiens) (P49760 whole entry, looked up): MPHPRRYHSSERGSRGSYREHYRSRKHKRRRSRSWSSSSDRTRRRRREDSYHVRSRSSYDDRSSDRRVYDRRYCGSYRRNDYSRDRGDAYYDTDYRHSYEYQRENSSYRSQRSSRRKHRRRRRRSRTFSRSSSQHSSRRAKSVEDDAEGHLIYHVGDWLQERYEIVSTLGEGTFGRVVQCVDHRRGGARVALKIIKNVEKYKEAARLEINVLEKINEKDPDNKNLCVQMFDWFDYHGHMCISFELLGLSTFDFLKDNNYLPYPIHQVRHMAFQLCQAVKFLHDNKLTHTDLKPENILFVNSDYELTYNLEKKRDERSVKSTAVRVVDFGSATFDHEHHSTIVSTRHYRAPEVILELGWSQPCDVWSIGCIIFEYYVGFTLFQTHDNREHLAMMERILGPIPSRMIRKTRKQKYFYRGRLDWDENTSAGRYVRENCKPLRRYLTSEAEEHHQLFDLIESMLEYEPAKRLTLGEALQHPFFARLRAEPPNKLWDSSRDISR

[20] = biological target: Eukaryotic translation initiation factor 2-alpha kinase 3 (Homo sapiens) (UniProt Q9NZJ5); assay: Inhibition of EIF2AK3 (unknown origin) assessed as remaining enzyme activity at 10 uM by radioactive [33P]-ATP filter binding assay; procedure, shortened: as §1
Chain of Eukaryotic translation initiation factor 2-alpha kinase 3 (Homo sapiens) (Q9NZJ5 whole entry): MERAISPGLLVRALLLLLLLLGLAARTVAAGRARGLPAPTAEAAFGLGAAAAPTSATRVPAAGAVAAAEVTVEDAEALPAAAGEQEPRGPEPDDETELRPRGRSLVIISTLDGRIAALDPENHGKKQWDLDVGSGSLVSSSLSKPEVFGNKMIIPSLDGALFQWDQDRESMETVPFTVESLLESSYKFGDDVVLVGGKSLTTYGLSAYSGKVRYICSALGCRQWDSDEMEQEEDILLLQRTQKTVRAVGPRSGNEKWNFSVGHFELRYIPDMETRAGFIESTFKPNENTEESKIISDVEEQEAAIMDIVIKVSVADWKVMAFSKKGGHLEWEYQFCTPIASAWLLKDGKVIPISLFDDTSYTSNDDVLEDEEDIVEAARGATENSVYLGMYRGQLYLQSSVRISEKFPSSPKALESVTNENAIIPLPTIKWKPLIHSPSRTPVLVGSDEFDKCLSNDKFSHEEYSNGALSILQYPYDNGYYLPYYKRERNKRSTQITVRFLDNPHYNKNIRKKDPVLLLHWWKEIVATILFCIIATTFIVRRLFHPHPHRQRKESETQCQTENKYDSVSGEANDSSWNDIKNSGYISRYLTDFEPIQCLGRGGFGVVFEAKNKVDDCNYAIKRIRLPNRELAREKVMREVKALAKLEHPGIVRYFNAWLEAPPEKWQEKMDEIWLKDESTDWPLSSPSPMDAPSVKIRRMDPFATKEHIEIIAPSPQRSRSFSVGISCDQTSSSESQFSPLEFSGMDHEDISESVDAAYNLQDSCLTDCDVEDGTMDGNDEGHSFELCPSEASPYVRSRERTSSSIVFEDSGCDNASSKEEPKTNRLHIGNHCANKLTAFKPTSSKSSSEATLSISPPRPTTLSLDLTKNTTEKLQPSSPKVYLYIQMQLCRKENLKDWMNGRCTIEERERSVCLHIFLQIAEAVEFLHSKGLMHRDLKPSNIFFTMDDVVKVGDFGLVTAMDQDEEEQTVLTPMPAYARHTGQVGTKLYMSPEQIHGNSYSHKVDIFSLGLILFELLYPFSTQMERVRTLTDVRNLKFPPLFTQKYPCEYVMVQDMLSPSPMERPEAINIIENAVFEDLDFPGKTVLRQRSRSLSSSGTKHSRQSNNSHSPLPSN

[21] = biological target: Myosin light chain kinase, smooth muscle (Homo sapiens) (UniProt Q15746); assay: Inhibition of smMLCK (unknown origin) assessed as remaining enzyme activity at 10 uM by radioactive [33P]-ATP filter binding assay
[22] = biological target: Serine/threonine-protein kinase ULK1 (Homo sapiens) (UniProt O75385); assay: Inhibition of ULK1 (unknown origin) assessed as remaining enzyme activity at 10 uM by radioactive [33P]-ATP filter binding assay
[23] = biological target: Receptor tyrosine-protein kinase erbB-4 (Homo sapiens) (UniProt Q15303); assay: Inhibition of HER4 (unknown origin) assessed as remaining enzyme activity at 10 uM by radioactive [33P]-ATP filter binding assay
Huh-7 [24] = assay: Induction of cell death in human HuH7 cells assessed as DNA fragmentation at cytotoxic IC50 level after 72 hrs by Hoechst 33258 staining based […]; assay type: functional
Procedure, shortened: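 Cells were washed in cold PBS, fixed 10 min in cold methanol and stained with Hoechst 33258 at 3 µg/mL for 5 min in the dark. Nuclear condensation and fragmentation were examined by fluorescence microscopy at 40×.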

[25] = biological target: Fibroblast growth factor receptor 1 (Homo sapiens) (UniProt P11362); assay: Inhibition of FGFR1 (unknown origin) assessed as remaining enzyme activity at 10 uM by radioactive [33P]-ATP filter binding assay; procedure, shortened: as §1
[26] = biological target: Mitogen-activated protein kinase kinase kinase 5 (Homo sapiens) (UniProt Q99683); assay: Inhibition of ASK1 (unknown origin) assessed as remaining enzyme activity at 10 uM by radioactive [33P]-ATP filter binding assay; procedure, shortened: as §1
[27] = biological target: Inhibitor of nuclear factor kappa-B kinase subunit beta (Homo sapiens) (UniProt O14920); assay: Inhibition of IKKbeta (unknown origin) assessed as remaining enzyme activity at 10 uM by radioactive [33P]-ATP filter binding assay
[28] = biological target: Ephrin type-B receptor 1 (Homo sapiens) (UniProt P54762); assay: Inhibition of EPHB1 (unknown origin) assessed as remaining enzyme activity at 10 uM by radioactive [33P]-ATP filter binding assay; procedure, shortened: as §1

Activity [2]: 112% | Activity [3]: 93% | Activity [4]: 99% | Activity [5]: 114% | Activity [6]: 113% | Activity [7]: 102% | Activity [8]: 76% | Activity [9]: 125% | Activity [10]: 85% | Activity [11]: 124% | Activity [12]: 90% | Activity [13]: 112% | Activity [14]: 105% | Activity [15]: 92% | Activity [16]: 107% | Activity [17]: 94% | Activity [18]: 89% | Activity [19]: 83% | Activity [20]: 96% | Activity [21]: 103% | Activity [22]: 136% | Activity [23]: 128% | Activity [25]: 127% | Activity [26]: 97% | Activity [27]: 70% | Activity [28]: 128%
Structure (SMILES): Cc1ccc(-c2cc(C(=O)Nc3ccnc(Cl)c3)nn2-c2ccc3ccccc3n2)cc1
Activity (Huh-7 [1]): Active | Activity (Huh-7 [24]): Active
